Tests used:
Format in all cases: functional
NCI-H322M = assay: Cytotoxicity against human NCI-H322M cells assessed as cell growth at 0.01 uM after 48 hrs by sulforhodamine B assay; conditions: read-out: Activity
MOLT-4 [1] = assay: Cytotoxicity against human MOLT4 cells assessed as cell growth at 10 uM; conditions: read-out: Activity
How it was run: (§1)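 NCI-60 screen: cells grown in RPMI 1640 with 5% FBS and 2 mM L-glutamine, plated at 5000–40,000 cells/well according to doubling time, and preincubated 24 h at 37 °C, 5% CO2. The single 10 µM dose (DMSO stock) was added, then incubated 48 h. Cells were TCA-fixed and stained with 0.4% SRB, read at 515 nm, and growth % calculated against time-zero and control plates.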

HL-60(TB) = assay: Cytotoxicity against human HL-60(TB) cells assessed as cell growth at 0.001 uM after 48 hrs by sulforhodamine B assay; conditions: HL-60, 48 h, read-out: Activity
How it was run: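 NCI 60-cell panel. Cells are grown in RPMI 1640 with 5% FBS and 2 mM L-glutamine, seeded at 5000–40,000 cells/well according to doubling time, and preincubated 24 h. Time-zero plates are TCA-fixed. Compound from DMSO stock is given at five 10-fold or 1/2-log concentrations for 48 h at 37 °C, 5% CO2. Suspension cells are fixed with 80% TCA (final 16%) and SRB-stained, with absorbance at 515 nm. Percent growth is derived from Tz, control and test readings.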

CCRF-CEM [2] = assay: Cytotoxicity against human CCRF-CEM cells assessed as cell growth at 1 uM after 48 hrs by sulforhodamine B assay; conditions: read-out: Activity
How it was run: (§2)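 NCI-60 five-dose screen. Cells were grown in RPMI 1640 with 5% FBS and 2 mM L-glutamine, plated at 5000–40,000 cells/well and preincubated for 24 h. Time-zero plates were TCA-fixed. DMSO-solubilized drug was added at five concentrations (10-fold or ½-log serial dilutions) for 48 h at 37 °C, 5% CO2. Cells were TCA-fixed, stained with 0.4% SRB and read at 515 nm. Percent growth used time-zero, control and test absorbances.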

MDA-MB-231 [3] = assay: Cytotoxicity against human MDA-MB-231 cells assessed as cell growth at 100 nM after 48 hrs by sulforhodamine B assay; conditions: MDA-MB-231, 48 h, read-out: Activity
T47D = assay: Cytotoxicity against human T47D cells assessed as cell growth at 100 nM after 48 hrs by sulforhodamine B assay; conditions: read-out: Activity
MDA-MB-468 [4] = assay: Growth inhibition of human MDA-MB-468 cells after 48 hrs by sulforhodamine B assay; conditions: MDA-MB-468, 48 h
How it was run: (§3)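 NCI 60-cell screen, five-dose mode. Cells grown in RPMI 1640 with 5% FBS and 2 mM L-glutamine and plated at 5000-40,000 cells/well according to doubling time. After 24 h preincubation, a Tz plate was TCA-fixed. Five concentrations (10-fold or 1/2 log dilutions) were applied for 48 h at 37 °C. SRB staining read at 515 nm. IC50 taken from [(Ti-Tz)/(C-Tz)]×100 = 50.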

MDA-MB-231 [5] = assay: Growth inhibition of human MDA-MB-231 cells after 48 hrs by sulforhodamine B assay; conditions: MDA-MB-231, 48 h; how it was run: as §3
DU-145 = assay: Cytotoxicity against human DU145 cells assessed as cell growth at 100 nM after 48 hrs by sulforhodamine B assay; conditions: DU-145, 48 h, read-out: Activity
SNB-19 [6] = assay: Cytotoxicity against human SNB19 cells assessed as cell growth at 0.001 uM after 48 hrs by sulforhodamine B assay; conditions: SNB-19, 48 h, read-out: Activity
COLO 205 = assay: Cytotoxicity against human COLO205 cells assessed as cell growth at 0.01 uM after 48 hrs by sulforhodamine B assay; conditions: COLO 205, 48 h, read-out: Activity; how it was run: as §2
[7] = Cytotoxicity against human RPMI8266 cells assessed as cell growth at 1 uM after 48 hrs by sulforhodamine B assay; conditions: read-out: Activity
CCRF-CEM [8] = assay: Cytotoxicity against human CCRF-CEM cells assessed as cell growth at 0.01 uM after 48 hrs by sulforhodamine B assay; conditions: read-out: Activity; how it was run: as §2
HT-29 = assay: Cytotoxicity against human HT-29 cells assessed as cell growth at 100 nM after 48 hrs by sulforhodamine B assay; conditions: HT-29, 48 h, read-out: Activity
A549 [9] = assay: Cytotoxicity against human A549 cells assessed as cell growth at 0.01 uM after 48 hrs by sulforhodamine B assay; conditions: A549, 48 h, read-out: Activity; how it was run: as §2
SK-MEL-2 = assay: Cytotoxicity against human SK-MEL-2 cells assessed as cell growth at 0.001 uM after 48 hrs by sulforhodamine B assay; conditions: SK-MEL-2, 48 h, read-out: Activity
A549 [10] = assay: Cytotoxicity against human A549 cells assessed as cell growth at 10 uM after 48 hrs by sulforhodamine B assay; conditions: A549, 48 h, read-out: Activity; how it was run: as §2
HOP-92 = assay: Cytotoxicity against human HOP92 cells assessed as cell growth at 100 nM after 48 hrs by sulforhodamine B assay; conditions: HOP-92, 48 h, read-out: Activity
MOLT-4 [11] = assay: Cytotoxicity against human MOLT4 cells assessed as cell growth at 10 uM after 48 hrs by sulforhodamine B assay; conditions: MOLT-4, 48 h, read-out: Activity
EKVX = assay: Cytotoxicity against human EKVX cells assessed as cell growth at 1 uM after 48 hrs by sulforhodamine B assay; conditions: read-out: Activity
HCT-15 = assay: Cytotoxicity against human HCT15 cells assessed as cell growth at 0.01 uM after 48 hrs by sulforhodamine B assay; conditions: HCT-15, 48 h, read-out: Activity
MDA-MB-468 [12] = assay: Cytotoxicity against human MDA-MB-468 cells assessed as cell growth at 0.01 uM after 48 hrs by sulforhodamine B assay; conditions: MDA-MB-468, 48 h, read-out: Activity
SNB-19 [13] = assay: Cytotoxicity against human SNB19 cells assessed as cell growth at 10 uM; conditions: read-out: Activity; how it was run: as §1
K562 = assay: Growth inhibition of human K562 cells after 48 hrs by sulforhodamine B assay; conditions: K562, 48 h; how it was run: as §3
ACHN [14] = assay: Cytotoxicity against human ACHN cells assessed as cell growth at 10 uM; conditions: read-out: Activity
How it was run: (§4)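 Single-dose NCI-60 screen at 10 µM. Cells were grown in RPMI 1640 with 5% FBS and 2 mM L-glutamine, then treated for 48 h at 37 °C. Protein was measured by SRB staining with absorbance at 515 nm. Percentage growth was recorded, and inhibition percentage was calculated as 100 minus growth percentage.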

MDA-MB-231 [15] = assay: Cytotoxicity against human MDA-MB-231 cells assessed as cell growth at 10 uM after 48 hrs by sulforhodamine B assay; conditions: MDA-MB-231, 48 h, read-out: Activity
A549 [16] = assay: Cytotoxicity against human A549 cells assessed as cell growth at 10 uM; conditions: read-out: Activity; how it was run: as §4
ACHN [17] = assay: Cytotoxicity against human ACHN cells assessed as cell growth at 1 uM after 48 hrs by sulforhodamine B assay; conditions: read-out: Activity; how it was run: as §2
SNB-19 [18] = assay: Cytotoxicity against human SNB19 cells assessed as cell growth at 0.01 uM after 48 hrs by sulforhodamine B assay; conditions: SNB-19, 48 h, read-out: Activity

| Structure (SMILES) | growth at 0.01 µM (NCI-H322M) [%] | growth at 10 µM (MOLT-4 [1]) [%] | growth at 0.001 µM (HL-60(TB)) [%] | growth at 1 µM (CCRF-CEM [2]) [%] | growth at 0.1 µM (MDA-MB-231 [3]) [%] | growth at 0.1 µM (T47D) [%] | GI50 (MDA-MB-468 [4]) [nM] | LC50 (concentration giving 50% net cell kill) (MDA-MB-468 [4]) [nM] | TGI (MDA-MB-468 [4]) [nM] | GI50 (MDA-MB-231 [5]) [nM] | LC50 (MDA-MB-231 [5]) [nM] | growth at 0.1 µM (DU-145) [%] | growth at 0.001 µM (SNB-19 [6]) [%] | growth at 0.01 µM (COLO 205) [%] | growth at 1 µM [7] [%] | growth at 0.01 µM (CCRF-CEM [8]) [%] | growth at 0.1 µM (HT-29) [%] | growth at 0.01 µM (A549 [9]) [%] | growth at 0.001 µM (SK-MEL-2) [%] | growth at 10 µM (A549 [10]) [%] | other results |
| --- | --- | --- | --- | --- | --- | --- | --- | --- | --- | --- | --- | --- | --- | --- | --- | --- | --- | --- | --- | --- | --- |
| COc1cc(C)cc(-c2c(-c3ccnc(-c4ccc(N(C)C)cc4)c3)cnn2CC#N)c1 | 83 | 9.77 | 82 | 6 | -5 | 44 | 26.1 | 1040 | 79.8 | 256 | > 100000 | -51 | 90 | 72 | -31 | 73 | -24 | 59 | 97 | 4 | growth at 0.1 µM (HOP-92): -3%; growth at 10 µM (MOLT-4 [11]): 1%; growth at 1 µM (EKVX): 9%; growth at 0.01 µM (HCT-15): 12%; growth at 0.01 µM (MDA-MB-468 [12]): -10%; growth at 10 µM (SNB-19 [13]): 26.5%; GI50 (K562): 58.4 nM; LC50 (50% net cell kill) (K562): > 100000 nM; TGI (K562): 3820 nM; growth at 10 µM (ACHN [14]): 22.1%; growth at 10 µM (MDA-MB-231 [15]): 25%; growth at 10 µM (A549 [16]): 22.2%; growth at 1 µM (ACHN [17]): 19%; growth at 0.01 µM (SNB-19 [18]): 44% |
| Cc1cc(O)cc(-c2nn(CC#N)cc2-c2ccnc(-c3ccc(N(C)C)cc3)c2)c1 | 92 | 28.1 | 100 | 13 | 84 | 82 | 1630 | 9940 | 4020 | 2940 | > 100000 | 94 | 96 | 95 | 15 | 96 | 102 | 91 | 94 | -8 | TGI (MDA-MB-231 [5]): 22600 nM; growth at 0.1 µM (HOP-92): 73%; growth at 10 µM (MOLT-4 [11]): -6%; growth at 1 µM (EKVX): 29%; growth at 0.01 µM (HCT-15): 92%; growth at 0.01 µM (MDA-MB-468 [12]): 91%; growth at 10 µM (SNB-19 [13]): 46.4%; GI50 (K562): 2550 nM; LC50 (50% net cell kill) (K562): > 100000 nM; TGI (K562): 32800 nM; growth at 10 µM (ACHN [14]): 31.2%; growth at 10 µM (MDA-MB-231 [15]): -21%; growth at 10 µM (A549 [16]): 39%; growth at 1 µM (ACHN [17]): 18%; growth at 0.01 µM (SNB-19 [18]): 95% |

Reference: ChEMBL document CHEMBL1165950, “Design and synthesis of new potent anticancer pyrazoles with high FLT3 kinase inhibitory selectivity” (Bioorg Med Chem, 2010)
